According to the RNAGym collection of RNA variant scans (doi:10.1038/s41586-018-0170-7):

B1: tRNA (parent)
chain: GUUCCGUUGGCGUAAUGGUAACGCGUCUCCCUCCUAAGGAGAAGACUGCGGGUUCGAGUCCCGUACGGAACG

Variants of: B1
Assay: yeast fitness, log relative to wild type (ln ratio); higher = fitter; tRNA-Arg(CCU), competitive growth, 37 C, 1 M NaCl
In short: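 Variants were counted by 125 bp paired-end Illumina sequencing after pools of a combinatorial tRNA-Arg(CCU) library, held on a HIS3 centromeric plasmid in BY4742 lacking the chromosomal gene, grew ~6.5 generations (~26.5 h) in SC-HIS 1M NaCl at 37 °C. Each genotype's fitness is the natural log of its generations relative to the wild type's. Generations were OD-scaled log2 output/input frequencies, inverse-variance weighted over replicates.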

Question: Which “yeast fitness (ln)” value does the source give for U2C C46U C66U A69G C71U here?
Answer: -0.145

Question: With U2C G6A A43C C66A A70U as the variant, how does the “yeast fitness (ln)” value read?
Answer: -0.0851

Question: Which “yeast fitness (ln)” value does the source give for U2C G6U A43C C46U C66U A70U C71U here?
Answer: -0.254

Question: With U2C G6U A43C C46U C66U A69G A70U C71U as the variant, how does the “yeast fitness (ln)” value read?
Answer: -0.471

Question: For U2C G6A A43C C66U A70G C71U, which “yeast fitness (ln)” value is on record?
Answer: -0.0302

Question: For U2C G6A C27U A43C C46U C66U C71U, which “yeast fitness (ln)” value is on record?
Answer: -0.122

Question: For U2C G6U, which “yeast fitness (ln)” value is on record?
Answer: -0.00207

Question: With U2C G6A as the variant, how does the “yeast fitness (ln)” value read?
Answer: 0.0247

Question: Which “yeast fitness (ln)” value does the source give for U2C C46U C66U C71U here?
Answer: -0.0488

Question: For U2C C27U C71U, which “yeast fitness (ln)” value is on record?
Answer: -0.273

Question: For U2C G6A A43C C66U A69G A70G C71U, which “yeast fitness (ln)” value is on record?
Answer: -0.072

Question: Which “yeast fitness (ln)” value does the source give for U2C G6A C71U here?
Answer: -0.0812

Question: With U2C G6U A43C C46U as the variant, how does the “yeast fitness (ln)” value read?
Answer: -0.0413

Question: Which “yeast fitness (ln)” value does the source give for U2C G6A C66U A69G A70U C71U here?
Answer: -0.343

Question: Which “yeast fitness (ln)” value does the source give for U2C G6A C27U A43C C66A A70G C71U here?
Answer: -0.0895

Question: Which “yeast fitness (ln)” value does the source give for U2C C66U A70G C71U here?
Answer: -0.0234

Question: Which “yeast fitness (ln)” value does the source give for U2C C46U A69G C71U here?
Answer: -0.131

Question: Which “yeast fitness (ln)” value does the source give for U2C G6A C27U C46U here?
Answer: -0.0382

Question: Which “yeast fitness (ln)” value does the source give for U2C G6A C66A A70G C71U here?
Answer: -0.286

Question: With U2C G6U A43C C66A A69G A70G as the variant, how does the “yeast fitness (ln)” value read?
Answer: -0.029

Question: For U2C G6U A43C C66A A69G A70U, which “yeast fitness (ln)” value is on record?
Answer: -0.338

Question: For U2C G6U A43C C66U, which “yeast fitness (ln)” value is on record?
Answer: -0.161

Question: Which “yeast fitness (ln)” value does the source give for U2C G6U A43C C66A here?
Answer: -0.135

Question: For U2C G6U A43C A69G A70G C71U, which “yeast fitness (ln)” value is on record?
Answer: -0.13

Question: For U2C G6A C27U C66U A70U, which “yeast fitness (ln)” value is on record?
Answer: -0.203

Question: Which “yeast fitness (ln)” value does the source give for U2C G6A C27U C66U A70G here?
Answer: -0.0339

Question: With U2C G6A C27U C46U C66U as the variant, how does the “yeast fitness (ln)” value read?
Answer: -0.136

Question: Which “yeast fitness (ln)” value does the source give for U2C G6A C66A A69G A70G C71U here?
Answer: -0.139

Question: For U2C C46U A69G A70G, which “yeast fitness (ln)” value is on record?
Answer: -0.016

Question: For U2C C46U A69G A70U, which “yeast fitness (ln)” value is on record?
Answer: -0.0822

Question: With U2C G6A C46U A69G A70U C71U as the variant, how does the “yeast fitness (ln)” value read?
Answer: -0.183

Question: Which “yeast fitness (ln)” value does the source give for U2C G6A C66U A70U C71U here?
Answer: -0.172

Question: Which “yeast fitness (ln)” value does the source give for U2C G6A A43C C66U A69G A70U C71U here?
Answer: -0.366

Question: For U2C G6U A43C C46U A69G A70G C71U, which “yeast fitness (ln)” value is on record?
Answer: -0.149

Question: With U2C C46U A69G A70G C71U as the variant, how does the “yeast fitness (ln)” value read?
Answer: -0.0139

Question: With U2C C46U C66U A69G A70U C71U as the variant, how does the “yeast fitness (ln)” value read?
Answer: -0.359

Question: Which “yeast fitness (ln)” value does the source give for U2C G6A A43C C46U C66A C71U here?
Answer: -0.127

Question: For U2C G6U A43C C46U A70U C71U, which “yeast fitness (ln)” value is on record?
Answer: -0.125

Question: Which “yeast fitness (ln)” value does the source give for U2C G6A C27U A43C C46U C66U here?
Answer: -0.0567

Question: With U2C G6A C27U A43C C66U A70G C71U as the variant, how does the “yeast fitness (ln)” value read?
Answer: -0.101

Question: With U2C G6U A43C C46U C66A as the variant, how does the “yeast fitness (ln)” value read?
Answer: -0.0972

Question: With U2C G6U A43C C46U C66U as the variant, how does the “yeast fitness (ln)” value read?
Answer: -0.158

Question: With U2C C66U C71U as the variant, how does the “yeast fitness (ln)” value read?
Answer: -0.0912

Question: For U2C G6A C27U C66U, which “yeast fitness (ln)” value is on record?
Answer: -0.217

Question: With U2C G6A C27U A69G A70G as the variant, how does the “yeast fitness (ln)” value read?
Answer: -0.252

Question: With U2C G6A C27U A69G A70U as the variant, how does the “yeast fitness (ln)” value read?
Answer: -0.115

Question: For U2C G6A C66U A69G A70G C71U, which “yeast fitness (ln)” value is on record?
Answer: -0.0248

Question: Which “yeast fitness (ln)” value does the source give for U2C C46U C66U A69G A70G C71U here?
Answer: -0.0462

Question: Which “yeast fitness (ln)” value does the source give for U2C G6A A43C A69G A70G C71U here?
Answer: -0.153

Question: For U2C C46U C66A A69G A70G, which “yeast fitness (ln)” value is on record?
Answer: -0.0391

Question: With U2C G6A A43C C46U C66A A70G C71U as the variant, how does the “yeast fitness (ln)” value read?
Answer: -0.108

Question: Which “yeast fitness (ln)” value does the source give for U2C G6A C66U C71U here?
Answer: -0.28

Question: Which “yeast fitness (ln)” value does the source give for U2C G6U A43C C46U C66U A70G C71U here?
Answer: -0.352

Question: For U2C C46U C71U, which “yeast fitness (ln)” value is on record?
Answer: -0.069

Question: Which “yeast fitness (ln)” value does the source give for U2C C66U A69G A70G C71U here?
Answer: -0.101

Question: With U2C C46U C66A as the variant, how does the “yeast fitness (ln)” value read?
Answer: -0.0347

Question: With U2C C46U C66U as the variant, how does the “yeast fitness (ln)” value read?
Answer: -0.171

Question: Which “yeast fitness (ln)” value does the source give for U2C G6A C46U A69G A70G here?
Answer: -0.0375

Question: For U2C G6A C46U A69G A70U, which “yeast fitness (ln)” value is on record?
Answer: -0.084

Question: For U2C G6A C27U C46U C66U C71U, which “yeast fitness (ln)” value is on record?
Answer: -0.119

Question: For U2C G6A C46U A70U C71U, which “yeast fitness (ln)” value is on record?
Answer: -0.0461

Question: For U2C C46U A69G, which “yeast fitness (ln)” value is on record?
Answer: -0.0478

Question: With U2C G6A C27U A43C C66U A69G A70G as the variant, how does the “yeast fitness (ln)” value read?
Answer: -0.0511

Question: Which “yeast fitness (ln)” value does the source give for U2C G6A C27U A43C C66U A69G A70U here?
Answer: -0.33

Question: With U2C G6A C27U C66A A70G C71U as the variant, how does the “yeast fitness (ln)” value read?
Answer: -0.106

Question: With U2C G6U A43C A69G A70U C71U as the variant, how does the “yeast fitness (ln)” value read?
Answer: -0.4

Question: Which “yeast fitness (ln)” value does the source give for U2C G6U A43C C66A A70U here?
Answer: -0.168

Question: With U2C G6U A43C C66A A70G as the variant, how does the “yeast fitness (ln)” value read?
Answer: -0.0246

Question: Which “yeast fitness (ln)” value does the source give for U2C G6U A43C C46U A70G here?
Answer: -0.113

Question: Which “yeast fitness (ln)” value does the source give for U2C G6U A43C C46U A70U here?
Answer: -0.061

Question: Which “yeast fitness (ln)” value does the source give for U2C G6A C27U A69G C71U here?
Answer: -0.0988

Question: With U2C G6A C46U A69G A70G C71U as the variant, how does the “yeast fitness (ln)” value read?
Answer: -0.145

Question: With U2C G6U A43C C66A A69G A70U C71U as the variant, how does the “yeast fitness (ln)” value read?
Answer: -0.321

Question: Which “yeast fitness (ln)” value does the source give for U2C G6A A43C C66A A69G A70G C71U here?
Answer: -0.218

Question: With U2C G6A C27U C66A A70U C71U as the variant, how does the “yeast fitness (ln)” value read?
Answer: -0.269

Question: Which “yeast fitness (ln)” value does the source give for U2C G6A C27U A43C C46U A69G A70U C71U here?
Answer: -0.359

Question: With U2C G6U A43C C66U A70U as the variant, how does the “yeast fitness (ln)” value read?
Answer: -0.194

Question: Which “yeast fitness (ln)” value does the source give for U2C G6U A43C C66U A70G here?
Answer: -0.279

Question: Which “yeast fitness (ln)” value does the source give for U2C G6A C46U C66A A70U here?
Answer: -0.067

Question: With U2C G6A C46U C66A A70G as the variant, how does the “yeast fitness (ln)” value read?
Answer: -0.016

Question: With U2C G6A C46U A69G C71U as the variant, how does the “yeast fitness (ln)” value read?
Answer: -0.107

Question: For U2C G6U A43C C46U C66A C71U, which “yeast fitness (ln)” value is on record?
Answer: -0.077

Question: With U2C G6A C27U A43C C46U C66A A70U as the variant, how does the “yeast fitness (ln)” value read?
Answer: -0.0497
